Marks after values point to notes of the source that are not given here.
Key:
[1] = system: carrageenan-induced paw edema in rats; conditions: cited from earlier work
[2] = system: PTZ-induced seizures in mice; assay: Pentylenetetrazol; format: in vivo; conditions: Mus musculus, po, 24 h, read-out: 24 h mortality
How it was run: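 Mice were randomised into ten groups of ten. Animals were dosed orally, with 0.5% carboxymethyl cellulose as the negative-control vehicle. Seizures were then induced by intraperitoneal pentylenetetrazol at a convulsive dose of 85 mg kg−1.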

[3] = system: pilocarpine-induced seizures in mice; assay: Pilocarpine-induced seizure; format: in vivo
How it was run: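 Male mice, n = 10 per group. Vehicle (0.5% CMC) or test compound (20 mg kg−1) given orally 30 min before pilocarpine (300 mg kg−1, i.p.) to induce status epilepticus. Valproic acid reference was 300 mg kg−1 orally, 30 min prior. Non-epileptic controls got vehicle only. Scored latency to forelimb clonus (stage 3), severity at 30, 60, 90 and 120 min, and 24 h survival. Mean ± SD.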

SMILES	Paw thickness difference, 1st hour ([1]; 1st hour post-carrageenan, oral, mean ± SD, n = 6)	Percentage of inhibition of paw thickness, 1st hour ([1]; 1st hour, vs carrageenan group)	Paw thickness difference, 2nd hour ([1]; 2nd hour post-carrageenan, oral, mean ± SD, n = 6)	Percentage of inhibition of paw thickness, 2nd hour ([1]; 2nd hour, vs carrageenan group)	Paw thickness difference, 3rd hour ([1]; 3rd hour post-carrageenan, oral, mean ± SD, n = 6)	Percentage of inhibition of paw thickness, 3rd hour ([1]; 3rd hour, vs carrageenan group)	Paw thickness difference, 4th hour ([1]; 4th hour post-carrageenan, oral, mean ± SD, n = 6)	Percentage of inhibition of paw thickness, 4th hour ([1]; 4th hour, vs carrageenan group)	Paw thickness difference, 5th hour ([1]; 5th hour post-carrageenan, oral, mean ± SD, n = 6)	Percentage of inhibition of paw thickness, 5th hour ([1]; 5th hour, vs carrageenan group)	weight gain (paw) ([1]; 5 hour mark)	Paw weight increase ([1]; right vs left paw, mean ± SD, n = 6)	mortality at 20 mg/kg [2]	24 h Survival ([3]; compounds 20 mg kg^−1, valproic acid 300 mg kg^−1 orally, mice n = 10)	Onset (latency to forelimb clonus, stage 3) ([3]; mice n = 10, compounds 20 mg kg^−1 orally, valproic acid 300 mg kg^−1 orally, 30 minutes before pilocarpine 300 mg kg^−1 i.p., mean ± SD)	Reduction of final seizure severity ([3]; vs pilocarpine group, 120 min)
Cc1ccc(-c2cc(C(F)(F)F)nn2-c2ccc(S(N)(=O)=O)cc2)cc1 [Celecoxib]	1.4 ± 0.38 mm	29.31%	2.36 ± 0.51 mm	28.34%	2.83 ± 0.43 mm	33%	3.01 ± 0.57 mm	40.39%	3.10 ± 0.23 mm	41.65%	68.15%	29.95 ± 2.20^ab %	–	–	–	–
CCCC(CCC)C(=O)O [Valproic acid (VI), valproic acid]	–	–	–	–	–	–	–	–	–	–	–	–	30%	60%	10.65 ± 0.52^a mins	60%
